Source: PubChem
Shown is part of a subset that was picked to be rich in hits.
PolyA inh – polyadenylation inhibitors in yeast reporter cells, primary screen, luminescence, S. cerevisiae; S. cerevisiae SKY197-pL101 polyadenylation reporter, beta-gal luminescence; efflux-impaired pdr1/pdr3 knockout yeast; score 100 = 6 SD above DMSO; activity score, % at 12 µM; 0.02% of 300,000 active; AID 1875, 2009;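 active = lowest replicate activity score at least 50, where 100 means six control SD above control mean; inconclusive = lowest score under 50 but half or more replicates reach 50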;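 note: yeast exposed to compound for 9 h at 30 °C; higher score means more reporter readthrough which indicates perturbed polyadenylation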
Calb FLC – C. albicans growth inhibition with fluconazole, primary screen, CaCi-2 strain, Alamar Blue fluorescence | 0.57% of 300,000 active | growth inhibition, % (no concentration beside the values) | C. albicans CaCi-2 (fluconazole-resistant clinical isolate) + fluconazole, 48 h;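 active = growth inhibition above about 58% in most replicates, limit read from the data, passing the limit was not always enough; inconclusive = exactly half the replicates above a set limit; inactive = most replicates below a set limit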;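 note: all wells also contain fluconazole at 8 µg/ml as a sub-toxic cotreatment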
Lmaj promast – Leishmania major promastigote growth inhibition, primary screen | Leishmania major promastigotes, resazurin fluorescence viability | inhibition, % at 10 µM | AID 1063, 2008 | 9% of 200,000 active; in the data active = inhibition above about 50%;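 note: promastigotes grown with compound for 44 hours at 28 °C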
NALP1 inh – NALP1 inflammasome inhibitors in reconstituted yeast, colorimetric, S. cerevisiae, triplicate retest. S. cerevisiae NALP1/ASC/caspase-1 growth, X-gal OD620, 72 h. inhibition, % at 10 µM. 0.61% of 280,000 active. AID 2071, 2009; in the data active = inhibition mostly above about 24%, no sharp cut-off; inactive = mostly below about 32%
T cruzi repl – inhibitors of intracellular T. cruzi growth, primary screen, luminescence, NIH3T3 host cells; T. cruzi beta-gal in NIH3T3, 90 h; inhibition, % (test concentration not listed); 1.4% of 300,000 active; AID 1885, 2009;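 active = mean inhibition across valid replicates above about 55%, limit read from the data; inconclusive = mean below that limit but half or more replicates reach it; inactive = mean below it, under half of replicates reach it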;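 note: signal also drops with host cell toxicity which is not excluded here; higher percent means less beta-gal luminescence so fewer parasites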
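Incubation – ≥90 h infection period, 3 h prior cell attachment · System – NIH/3T3 fibroblasts plus reporter T. cruzi · Doses – compound pinned at 50 nL/well, DMSO · Read-out basis – percent inhibition of parasite-derived β-gal signal · Signal – luminescent β-galactosidase signal after 60 min lysis · Also added – 5000 T. cruzi trypomastigotes/well · Medium – Low-serum DMEM with 2% FBS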
NALP3 yeast inh – NALP3 inflammasome inhibitors in reconstituted yeast, primary screen, luminescence, uHTS; 0.39% of 330,000 active; Yeast reconstituted NLRP3/ASC/caspase-1, beta-gal luminescence, 24 h; inhibition, % at 10 µM;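 active = inhibition of 50% or more; inactive = inhibition below 50%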
Numbers stand for hits; – = inactive; ? = inconclusive; · = no result given.

SMILES	PolyA inh	Calb FLC	Lmaj promast	NALP1 inh	T cruzi repl	NALP3 yeast inh
CC(C)(C)OC(=O)C[C@H]1C/C=C\C[C@H](CC(=O)N(CCO)Cc2ccccc2)C(=O)NC[C@H](c2ccccc2)OC1=O	·	·	·	·	·	–
CCN1CCN(CC(O)COc2cccc(OC)c2)CC1 (configuration not stated)	–	–	–	–	–	–
COc1ccc(C(c2nnnn2CS(=O)(=O)c2ccc(C)cc2)N2CCN(Cc3ccccc3)CC2)cc1 (configuration not stated)	–	–	63	·	–	–
c1cncc(-c2nc(NCc3ccc4c(c3)OCO4)c3ccccc3n2)c1	–	–	·	–	68.7	–
CNC(=O)COc1ccccc1C(=O)Nc1ccc2c(c1)oc1ccccc12	–	–	–	–	–	–
Clc1ccc(-c2csc(N/N=C/c3cccnc3)n2)c(Cl)c1	–	–	–	·	–	–
Cc1cccc(NC(=O)C2CC3CCC2C3)c1C (configuration not stated)	–	–	·	·	–	–
COc1cccc(NC(=O)CCNS(=O)(=O)c2ccc3c(c2)CC(C)N3C(=O)C2CC2)c1 (configuration not stated)	–	–	·	–	–	–
C=CC[n+]1c(/C=C2\C=Cc3cc(C)ccc3N2CC)ccc2ccccc21	–	?	100	–	66	–
Cc1ccc(C(=O)N2CCN(S(=O)(=O)c3cc(Br)ccc3Br)CC2)o1	–	–	·	–	–	–
Cc1ccc(OCC(O)Cn2c(=N)n(CCN3CCOCC3)c3ccccc32)cc1 (configuration not stated)	–	–	–	–	–	–
Cc1onc(-c2ccccc2)c1C(=O)N/N=C/c1ccco1	–	–	·	–	–	–
O=C(c1cc2ncccn2n1)N1CCc2c([nH]c3ccccc23)C1c1ccccc1F (configuration not stated)	–	–	56	–	–	–
COc1ccc(CNC(=O)COC(=O)c2cc3ccccc3cc2O)cc1OC	·	·	·	·	·	–
COC(=O)c1ccc(N2C(=O)c3cc(N4CCOCC4)c([N+](=O)[O-])cc3C2=O)cc1	–	–	–	–	–	–
Cn1c(CC(=O)NNC(=O)c2cccnc2)nc2ccccc21	·	·	·	·	·	–
O=C(Nc1ncc(Cc2cccc(Cl)c2)s1)c1cccs1	–	–	84	–	–	–
CCOc1ccccc1Nc1cc(C)c2cccc(C)c2n1	–	–	·	–	–	–
O=C(c1ccco1)N1CCN(C(c2ccccc2F)c2nnnn2Cc2cccs2)CC1 (configuration not stated)	–	–	–	–	–	–
CCCCN(CC)Cc1ccc(CNC(=O)Nc2ccc(OCC)cc2)o1	–	–	99	–	–	–
Cc1ccccc1C(=O)N1CCC(C(=O)N2CCCc3ccccc32)CC1	·	·	·	·	·	–
CN1C(=O)C(C)(C)c2cc(S(=O)(=O)NCC(=O)NCc3ccccc3)ccc21	–	–	·	–	–	–
Cc1cc(C)cc(OCCCOc2cccc3cccnc23)c1	–	–	82	–	–	–
Cc1nc(SCc2ccc(Cl)c(Cl)c2)ncc1C(=O)O	–	90	–	–	–	–
CC1CC(C)CN(CC(O)COCCOc2ccc(Br)cc2)C1 (configuration not stated)	–	–	92	–	–	–
SMILES	PolyA inh	Calb FLC	Lmaj promast	NALP1 inh	T cruzi repl	NALP3 yeast inh
CN(C)c1ccc(-c2n[nH]c(=S)n2-c2ccccc2)cc1	–	–	–	–	–	–
COc1ccccc1NC(=O)/C(C#N)=C/c1cc([N+](=O)[O-])ccc1N1CCCC1	–	–	–	–	–	–
CCOc1ccc(C(CC(=O)O)NC(=O)C(c2ccccc2)c2ccccc2)cc1OC (configuration not stated)	·	·	·	·	·	–
Cc1c(NCc2ccccc2O)c(=O)n(-c2ccccc2)n1C	–	–	·	38	–	–
COC(=O)c1sc(NC(=O)CSc2nc3cccnc3n2C2CCCCC2)nc1C	–	–	61	–	–	–
CS(=O)(=O)c1ccc2nc(NC(=O)c3ccc(NS(=O)(=O)c4ccc(F)c(F)c4)cc3)sc2c1	–	–	·	·	–	–
Cc1ccc(C(=O)NC(=S)N(C)C2CCCCC2)cc1Br	–	–	·	–	59.9	–
COc1ccccc1C(=O)COC(=O)Cn1c(C)csc1=O	–	–	·	·	–	–
COc1ccccc1NC(=O)COc1ccc(Br)cc1CNCCCN1CCOCC1	–	–	77	–	–	–
CC1CCCC(NC(=O)COC(=O)c2cccc(NS(=O)(=O)/C=C/c3ccccc3)c2)C1C (configuration not stated)	–	–	53	·	–	–
CC(Oc1ccccc1)C(=O)OCC(=O)N1CC(=O)Nc2ccccc21 (configuration not stated)	–	–	–	24	–	–
COc1cc2c(cc1OC)CN(c1nc(CN3CCCCC3)nc3sc4c(c13)CCCC4)CC2	–	–	99.2	–	–	–
Cc1nn(Cc2ccc(Cl)c(Cl)c2)c(C)c1NC(=O)c1cc(-c2ccc3c(c2)OCO3)on1	–	–	77	–	?	–
COc1ccc(-c2ccc(C(c3c(C)[nH][nH]c3=O)c3c(C)[nH][nH]c3=O)o2)c([N+](=O)[O-])c1	·	·	61	–	·	–
O=C(NCC1CC1)c1cc([N+](=O)[O-])cc([N+](=O)[O-])c1	–	–	·	–	61	–
Fc1c(F)c(C(F)(F)F)c(F)c(F)c1N/N=C\c1cccs1	–	–	–	–	–	–
Cc1ccccc1-n1nc(C)c2cc(C(=O)N3CCN(S(=O)(=O)c4ccc(Cl)cc4)CC3)sc21	–	–	–	–	–	–
CCN(CC)c1ccc2cc(C(=O)NNC(=O)c3ccc(S(=O)(=O)N4CCCCC4)cc3)c(=O)oc2c1	–	–	92	–	–	·
CCn1c(C)nc2cc(C(=O)N/N=C/c3cccc(OC)c3O)ccc21	–	108	94	–	–	–
Cc1cc(C(=O)N/N=C/C=C/c2cccc([N+](=O)[O-])c2)n[nH]1	–	–	57	–	–	–
C=C1C(=O)[C@@]23[C@H](O)C[C@@H]4C(C)(C)CC[C@H](O)[C@]4(C)[C@@H]2C[C@H](O)[C@@H]1[C@H]3O	–	–	–	–	–	–
C/C(=N\NC(=O)c1ccc(NS(=O)(=O)c2cccs2)cc1)c1ccc2c(c1)OCO2	–	–	74	–	–	–
CCCc1cc(=O)[nH]c(SCC(=O)c2ccc3c(c2)OCCO3)n1	–	–	61	–	–	–
O=C(Nc1ncccc1Cl)c1ccccc1F	–	–	72	–	–	–
COc1cc2c(cc1OC)CN(c1nc(CN3CCCC3)nc3sc(C)c(C)c13)CC2	–	–	–	–	69.3	–
c1ccc(-c2ccc(OCCCn3cncn3)cc2)cc1	·	·	96	–	·	–
COc1cc2cnc(CCO[C@H]3CCCCO3)cc2cc1OC	·	·	·	·	·	–
CCN(c1ccccc1)S(=O)(=O)c1cc(C(=O)Oc2ccc3c(C)cc(=O)oc3c2)ccc1C	–	–	67	–	–	–
